Bioassay records: PubChem, several laboratories
RAM inhibit: inhibitors of the yeast RAM network | S. cerevisiae dse1pr::URA3 reporter, 5-FOA growth OD615, 2 d; analog-sensitive cbk1-as2 kinase mutant strain | inhibition, % at 50 µM | 190,000 compounds, 1.8% hits;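 active = inhibition above a set limit, 3 SD over mean compound inhibition, cut at about 8.4% in these data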;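 also: inhibition rescues growth on 5-FOA so higher OD means more RAM inhibition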
WT yeast gro inh: growth inhibition of WT yeast, mitochondrial fusion screen; 190,000 compounds, 2.1% hits; mitochondrial fusion phenotypic screen, WT strain; AID 1362; inhibition, % at 10 µM; in the data active = inhibition above about 58%; tested in S. cerevisiae
Yeast lifespan up: extends the lifespan of yeast | S. cerevisiae growth with nicotinamide, OD615; deaD strain in restrictive glucose medium | AID 775 | inhibition of the nicotinamide effect, % at 10 µM | 130,000 compounds, 0.68% hits;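 active = inhibition above a set limit, placed 3 SD over the median of all compounds, cut at about 26% in these data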
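Test system: DeaD-strain S. cerevisiae / Buffer or medium: restrictive glucose medium / Also added: nicotinamide 1.5 mM / Doses: one concentration, 10 µM, DMSO 0.25% / Schedule: 48 h at 30 °C / Signal: OD615 measurement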
BB579 growth dn: chemicals that inhibit yeast BB579 growth in restrictive medium (lifespan-shortening candidates). inhibition, % at 10 µM. S. cerevisiae BB579 growth, OD615, 48 h. 140,000 compounds, 0.51% hits. AID 804;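 active = inhibition above a set limit, 3 SD over the mean compound inhibition, cut at about 44% in these data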
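System: Saccharomyces cerevisiae DeaD strain BB579, replicative lifespan model yeast. Buffer or medium: restrictive glucose-based CSMM-D medium. Doses: one dose, 10 µM compound with 0.25% DMSO. Timing: 4 h preincubation and 48 h exposure at 30 °C. Detection: turbidity as optical density at 615 nm. Benchmarks: amphotericin B 10 µg/mL, positive.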
KCC2 mod: KCC2 (human) Cl- transport modulation; Q9H2X9; KCC2 cells, thallium flux FluoZin-2 fluorescence; B-score of Tl+ flux slope (higher = more flux/activation; lower = inhibition) at 10 µM; 190,000 compounds, 2.2% hits;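 active = thallium flux slope and its plate-corrected score both differing from the plate sample mean at a set confidence after two filtering rounds, in either direction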;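 also: slope of fluorescence scaled to starting intensity during 10 to 20 s after thallium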
Target sequence (Q9H2X9 whole entry, looked up): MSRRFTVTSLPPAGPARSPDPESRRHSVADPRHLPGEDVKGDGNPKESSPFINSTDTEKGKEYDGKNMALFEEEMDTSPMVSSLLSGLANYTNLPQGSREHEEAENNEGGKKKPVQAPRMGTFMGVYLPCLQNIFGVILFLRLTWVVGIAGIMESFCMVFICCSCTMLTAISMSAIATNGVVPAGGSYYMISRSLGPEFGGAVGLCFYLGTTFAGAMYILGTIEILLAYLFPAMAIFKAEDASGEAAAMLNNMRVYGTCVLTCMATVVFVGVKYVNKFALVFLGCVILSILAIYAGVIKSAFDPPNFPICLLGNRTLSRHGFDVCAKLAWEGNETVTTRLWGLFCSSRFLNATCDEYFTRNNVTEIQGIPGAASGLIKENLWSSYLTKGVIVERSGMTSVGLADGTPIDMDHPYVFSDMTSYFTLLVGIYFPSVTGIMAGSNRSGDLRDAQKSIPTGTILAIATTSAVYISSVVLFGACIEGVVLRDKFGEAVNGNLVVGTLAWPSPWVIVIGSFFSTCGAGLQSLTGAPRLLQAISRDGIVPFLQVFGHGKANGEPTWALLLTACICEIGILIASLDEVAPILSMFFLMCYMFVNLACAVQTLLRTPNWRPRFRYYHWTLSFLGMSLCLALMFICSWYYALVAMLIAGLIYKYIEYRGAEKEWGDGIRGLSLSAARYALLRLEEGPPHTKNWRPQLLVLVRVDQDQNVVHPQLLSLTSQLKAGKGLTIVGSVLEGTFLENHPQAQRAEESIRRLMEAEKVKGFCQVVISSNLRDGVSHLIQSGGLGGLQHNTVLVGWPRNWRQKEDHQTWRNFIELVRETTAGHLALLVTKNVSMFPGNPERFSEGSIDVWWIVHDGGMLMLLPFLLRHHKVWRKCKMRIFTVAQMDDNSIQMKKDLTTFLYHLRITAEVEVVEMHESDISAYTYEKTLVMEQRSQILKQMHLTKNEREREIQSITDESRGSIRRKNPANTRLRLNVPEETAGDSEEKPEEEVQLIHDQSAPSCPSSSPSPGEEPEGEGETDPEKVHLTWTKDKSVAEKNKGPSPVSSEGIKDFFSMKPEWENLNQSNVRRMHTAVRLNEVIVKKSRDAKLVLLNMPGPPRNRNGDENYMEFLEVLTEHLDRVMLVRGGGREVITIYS
KCC2 secondary: KCC2 (human) modulation, secondary assay | shares compounds with KCC2 mod | HEK293-KCC2, thallium flux, FluoZin2 fluorescence; stronger effect = higher value | normalised thallium flux (F/F0 slope) at 10 µM | 3,700 compounds, 15% hits | AID 1713;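 active = thallium flux slope above the same plate's solvent-only control mean plus 3 SD; inconclusive = the two replicate wells disagree; inactive = no significant difference from solvent-only control wells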
KCC2 bumet counter: thallium flux persisting under bumetanide in KCC2 cells, counter-screen secondary assay; shares compounds with KCC2 mod; HEK293-KCC2 + bumetanide/ouabain, thallium flux FluoZin2; stronger effect = higher value; normalized thallium flux at 10 µM; 3,700 compounds, 49% hits; AID 1714;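 active = thallium entry rate above the same plate's blocked-transporter control wells by more than 3 SD; inconclusive = the two repeat wells disagree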;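 also: raw slope of fluorescence over initial fluorescence between 10 and 20 s after thallium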
KCC2 secondary2: confirmation of human KCC2 transport modulators; shares compounds with KCC2 mod; HEK293-KCC2, thallium flux FluoZin2 fluorescence; actives lie on both sides; F/F0 rise rate, 10–20 s post-thallium; normalized thallium flux at 10 µM; 3,700 compounds, 23% hits; AID 1715;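 active = thallium flux slope more than 3 SD above or below the plate's solvent-only control mean, mostly below; inconclusive = the two repeat wells disagreed; inactive = no significant shift from solvent-only controls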
HEK293 Tl flux: parental HEK flux effect, counter-screen; thallium flux rate (normalised fluorescence) at 10 µM; shares compounds with KCC2 mod; HEK293 parental cells, thallium flux FluoZin2, ouabain; baseline-ratio fluorescence slope, 10–20 s after thallium; 3,700 compounds, 46% hits;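 active = thallium flux rate significantly above the same plate's solvent-only control wells, beyond their mean plus 3 SD; inconclusive = the two replicate wells gave conflicting results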
KCC2 ouabain: modulates human KCC2 on retest with ouabain; shares compounds with KCC2 mod; HEK293-KCC2, thallium flux FluoZin2 fluorescence; bidirectional: low = inhibitor, high = activator; raw Tl+ flux slope (below DMSO = inhibition, above = activation) at 10 µM; 3,700 compounds, 48% hits; AID 1717;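 active = thallium flux slope beyond 3 SD from same-plate DMSO control mean in most replicates, usually higher, sometimes lower; inconclusive = repeat tests gave conflicting results; inactive = no significant difference from controls in most replicates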;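 also: slope of initial-normalized fluorescence between seconds 10 and 20 after thallium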
HEK293 Tl flux2: acts in parental HEK cells, second KCC2 counter-screen | shares compounds with KCC2 mod | HEK293 parental, thallium flux FluoZin-2 fluorescence slope | thallium flux slope at 10 µM | 3,700 compounds, 33% hits | AID 1718;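 active = thallium flux slope above the same plate's solvent-control mean plus 3 SD in both duplicate wells; inconclusive = duplicate wells that disagreed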;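 also: run without ouabain in cells lacking the KCC2 cotransporter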
Of the large screens only hits and unclear results are named; the others gave an inactive call (follow-up assays come after a bar, where shown). Most compounds without a hit are left out; they make up all but 5.5% or so of the library.

CC(/C=N/NC(=O)c1sc(N)nc1C)=C\c1ccccc1	none (no result: Yeast lifespan up, BB579 growth dn)
O=C(Cn1nnc(-c2ccccc2-n2cnnn2)n1)NCc1ccccc1	KCC2 mod -4 | KCC2 secondary inactive | KCC2 bumet counter inactive | KCC2 secondary2 inconclusive | HEK293 Tl flux inactive | KCC2 ouabain inactive | HEK293 Tl flux2 inactive
Cc1ccc(S(=O)(=O)N2CCCC2C(=O)O)cc1 (stereo not drawn)	none (no result: KCC2 mod)
C#CCOc1ccc(Cl)cc1/C=N/O	none (no result: KCC2 mod)
Cn1c(SCC(=O)NCc2ccccc2)nc2ccccc21	none | KCC2 secondary inconclusive | KCC2 bumet counter inactive | KCC2 secondary2 inactive | HEK293 Tl flux inactive | KCC2 ouabain inactive | HEK293 Tl flux2 inactive
Cc1cccc(-n2cc(-c3ccc([N+](=O)[O-])cc3)[nH]c2=S)c1	KCC2 mod 5.1 | KCC2 secondary inconclusive | KCC2 bumet counter 0.017 | KCC2 secondary2 inactive | HEK293 Tl flux 0.019 | KCC2 ouabain 0.028 | HEK293 Tl flux2 0.015
COCCCNC(=S)Nc1c(C)cc(C)cc1C	none (no result: RAM inhibit, WT yeast gro inh, Yeast lifespan up, BB579 growth dn)
O=C(NC1CCCCC1)C1CC=CCC1C(=O)OCC(Cl)=C(Cl)Cl (stereo not drawn)	none
Cc1ccc(-c2n[nH]c(=S)n2/N=C/C=C\c2ccccc2[N+](=O)[O-])cc1	KCC2 mod 7.7 (no result: WT yeast gro inh) | KCC2 secondary inactive | KCC2 bumet counter 0.0092 | KCC2 secondary2 inactive | HEK293 Tl flux 0.011 | KCC2 ouabain inconclusive | HEK293 Tl flux2 0.014
COC(=O)c1ccc2c(=O)n(-c3ccccc3)c(=S)[nH]c2c1	KCC2 mod 11 (no result: Yeast lifespan up, BB579 growth dn) | KCC2 secondary inactive | KCC2 bumet counter 0.022 | KCC2 secondary2 inactive | HEK293 Tl flux 0.021 | KCC2 ouabain 0.025 | HEK293 Tl flux2 0.023
Cc1nc(NC(=S)NC(=O)c2cccs2)ccc1Br	KCC2 mod 36 | KCC2 secondary 0.014 | KCC2 bumet counter 0.11 | KCC2 secondary2 inactive | HEK293 Tl flux 0.038 | KCC2 ouabain 0.042 | HEK293 Tl flux2 0.012
Cc1ncc([N+](=O)[O-])n1CC(=O)NC1CCCCCC1	none (no result: Yeast lifespan up, BB579 growth dn)
Cc1ccc2oc(-c3cccc(NC(=S)NC(=O)/C=C/c4ccco4)c3)nc2c1	none
COc1cc2c(cc1NC(=O)CSCC(=O)O)oc1ccccc12	none
CN(C)S(=O)(=O)c1ccc(NC(=O)CSc2ncnc3ccccc23)cc1	KCC2 mod -4 | KCC2 secondary inactive | KCC2 bumet counter inactive | KCC2 secondary2 0.026 | HEK293 Tl flux inactive | KCC2 ouabain 0.015 | HEK293 Tl flux2 inactive
CC1CCN(CC(CS(=O)(=O)c2ccc([N+](=O)[O-])cc2)N2CCC(C)CC2)CC1 (stereo not drawn)	none (no result: RAM inhibit, WT yeast gro inh, Yeast lifespan up, BB579 growth dn)
O=[N+]([O-])c1cccc(-c2cn(-c3ccccc3)c(=S)[nH]2)c1	KCC2 mod 16 (no result: Yeast lifespan up, BB579 growth dn) | KCC2 secondary 0.014 | KCC2 bumet counter 0.037 | KCC2 secondary2 inactive | HEK293 Tl flux 0.021 | KCC2 ouabain inconclusive | HEK293 Tl flux2 0.014
COC(=O)c1c(-c2c(Cl)cccc2Cl)noc1C(=O)NNC(=O)N(C)C	none (no result: RAM inhibit, WT yeast gro inh, Yeast lifespan up, BB579 growth dn)
O=[N+]([O-])c1ccccc1/C=C/C=N/n1c(-c2ccc(Cl)cc2)n[nH]c1=S	KCC2 mod 3.6 | KCC2 secondary inactive | KCC2 bumet counter 0.0092 | KCC2 secondary2 inactive | HEK293 Tl flux 0.01 | KCC2 ouabain inconclusive | HEK293 Tl flux2 0.012
O=C(Cc1ccc(Cl)cc1)Nc1ccc(SC(F)F)cc1	none
Cc1oc2cc(O)cc(C)c2c(=O)c1-c1cnn(-c2ccccc2)c1	none | KCC2 secondary inactive | KCC2 bumet counter inactive | KCC2 secondary2 inactive | HEK293 Tl flux inactive | KCC2 ouabain inactive | HEK293 Tl flux2 inactive
CCOc1ccc(-c2csc(Cn3c(CN4CCN(C)CC4)nc4ccccc4c3=O)n2)cc1	none
Cc1ccc2[nH]c3c(Cl)ncnc3c2c1	none (no result: RAM inhibit, WT yeast gro inh, Yeast lifespan up, BB579 growth dn)
Cc1nccc(-c2cccc(N/N=C(\C#N)C(=O)c3ccccc3)c2)n1	KCC2 mod -5.1 (no result: RAM inhibit, WT yeast gro inh, Yeast lifespan up, BB579 growth dn) | KCC2 secondary inconclusive | KCC2 bumet counter 0.036 | KCC2 secondary2 inactive | HEK293 Tl flux 0.015 | KCC2 ouabain inactive | HEK293 Tl flux2 0.011
COc1ccc(C(=O)Nc2cccc3cccnc23)cc1OC	KCC2 mod -6.3 | KCC2 secondary inactive | KCC2 bumet counter inactive | KCC2 secondary2 inactive | HEK293 Tl flux inactive | KCC2 ouabain inactive | HEK293 Tl flux2 inactive
CNc1ccc(/C=C/C(=O)c2ccc(C)cc2)cc1[N+](=O)[O-]	none
CN(C)S(=O)(=O)c1cccc(NC(=O)CN2C(=O)NC(CCc3ccccc3)C2=O)c1 (stereo not drawn)	none (no result: Yeast lifespan up, BB579 growth dn)
O=C(NC(=S)Nc1cccc2cccnc12)c1cccs1	KCC2 mod 2.8 (no result: Yeast lifespan up, BB579 growth dn) | KCC2 secondary inactive | KCC2 bumet counter 0.0096 | KCC2 secondary2 inactive | HEK293 Tl flux inconclusive | KCC2 ouabain inconclusive | HEK293 Tl flux2 inactive
O=C(CN1C(=O)NC2(CCCCCC2)C1=O)c1ccc2c(c1)OCCO2	none (no result: KCC2 mod) | KCC2 secondary inactive | KCC2 bumet counter 0.014 | KCC2 secondary2 inactive | HEK293 Tl flux inconclusive | KCC2 ouabain inactive | HEK293 Tl flux2 inactive
Cc1ccc(C)c2sc(NC(=O)c3nc4ccccc4s3)nc12	KCC2 mod 60 | KCC2 secondary 0.014 | KCC2 bumet counter 0.033 | KCC2 secondary2 inactive | HEK293 Tl flux 0.059 | KCC2 ouabain 0.036 | HEK293 Tl flux2 0.015
C=CCC1(N(C(C)=O)c2ccccc2)CCCCC1	none (no result: Yeast lifespan up, BB579 growth dn)
Cc1ccc(C(c2nnnn2C(C)(C)C)N(Cc2ccco2)Cc2cccs2)cc1 (stereo not drawn)	none
COc1ccc(Nc2nc(-c3cccs3)nc3ccccc23)cc1	none
